Assay results published in ChEMBL document CHEMBL4689842, “EUbOPEN Chemogenomics Library wave 1” (2021).

System: HEK-293T
Experiment: Multiplex assay against HEK293T;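 for Population Tubulin-Different-Phenotype (%): share of the cells with healthy nuclei that show this phenotype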
Format: toxicity, cell-based
Settings: human
In short: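 Values for tubulin, mitochondrial-mass and membrane-permeability phenotypes are per cents of cells with healthy nuclei. These cells were identified by CellPathfinder machine-learning gating of live cells that had been stained at seeding with Hoechst33342, BioTracker Green Microtubule Cytoskeleton Dye, MitoTracker Red and Annexin V Alexa Fluor 680 and imaged on a CQ1 microscope at 37°C and 5% CO2 after compound addition. The gating first set Hoechst high-intensity objects apart from normal cells, then split normal cells into healthy, pyknosed or fragmented nuclei, and pyknosed cells into mitotic or apoptotic.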

[1] = 12 h, 1 µM, compound concentration 1 uM, replicate 1
[2] = 12 h, 1 µM, compound concentration 1 uM, replicate 2
[3] = 12 h, 10 µM, compound concentration 10 uM, replicate 1
[4] = 12 h, 10 µM, compound concentration 10 uM, replicate 2
[5] = 24 h, 1 µM, compound concentration 1 uM, replicate 1
[6] = 24 h, 1 µM, compound concentration 1 uM, replicate 2
[7] = 24 h, 10 µM, compound concentration 10 uM, replicate 1
[8] = 24 h, 10 µM, compound concentration 10 uM, replicate 2
[9] = 48 h, 1 µM, compound concentration 1 uM, replicate 1
[10] = 48 h, 1 µM, compound concentration 1 uM, replicate 2
[11] = 48 h, 10 µM, compound concentration 10 uM, replicate 1
[12] = 48 h, 10 µM, compound concentration 10 uM, replicate 2

O=C(Nc1ccc(-n2nc(-c3cccnc3)cc2C(F)(F)F)cn1)c1ccc(-c2ccccc2)c(F)c1 [BI 2049]
Population Apoptotic (%) [1]: 46%
Population Fragmented Nuclei (%) [1]: 22%
Population Healthy Nuclei (%) [1]: 24%
Population Hoechst High Intensity Objects (%) [1]: 21%
Population Membrane Permeable-Phenotype (%) [1]: 0%
Population Mitochondria Different-Phenotype (%) [1]: 60%
Population Mitotic Cells (%) [1]: 53%
Population Normal (%) [1]: 78%
Population Pyknosed Nuclei (%) [1]: 53%
Population Tubulin-Different-Phenotype (%) [1]: 10%
Total Cell Count [1]: 147
Population Apoptotic (%) [2]: 3%
Population Fragmented Nuclei (%) [2]: 11%
Population Healthy Nuclei (%) [2]: 37%
Population Hoechst High Intensity Objects (%) [2]: 2%
Population Membrane Permeable-Phenotype (%) [2]: 3%
Population Mitochondria Different-Phenotype (%) [2]: 8%
Population Mitotic Cells (%) [2]: 96%
Population Normal (%) [2]: 97%
Population Pyknosed Nuclei (%) [2]: 51%
Population Tubulin-Different-Phenotype (%) [2]: 1%
Total Cell Count [2]: 166
Population Apoptotic (%) [3]: 63%
Population Fragmented Nuclei (%) [3]: 12%
Population Healthy Nuclei (%) [3]: 23%
Population Hoechst High Intensity Objects (%) [3]: 11%
Population Membrane Permeable-Phenotype (%) [3]: 3%
Population Mitochondria Different-Phenotype (%) [3]: 90%
Population Mitotic Cells (%) [3]: 36%
Population Normal (%) [3]: 88%
Population Pyknosed Nuclei (%) [3]: 64%
Population Tubulin-Different-Phenotype (%) [3]: 65%
Total Cell Count [3]: 254
Population Apoptotic (%) [4]: 12%
Population Fragmented Nuclei (%) [4]: 5%
Population Healthy Nuclei (%) [4]: 47%
Population Hoechst High Intensity Objects (%) [4]: 3%
Population Membrane Permeable-Phenotype (%) [4]: 9%
Population Mitochondria Different-Phenotype (%) [4]: 15%
Population Mitotic Cells (%) [4]: 88%
Population Normal (%) [4]: 96%
Population Pyknosed Nuclei (%) [4]: 47%
Population Tubulin-Different-Phenotype (%) [4]: 13%
Total Cell Count [4]: 276
Population Apoptotic (%) [5]: 65%
Population Fragmented Nuclei (%) [5]: 25%
Population Healthy Nuclei (%) [5]: 30%
Population Hoechst High Intensity Objects (%) [5]: 26%
Population Membrane Permeable-Phenotype (%) [5]: 6%
Population Mitochondria Different-Phenotype (%) [5]: 59%
Population Mitotic Cells (%) [5]: 34%
Population Normal (%) [5]: 73%
Population Pyknosed Nuclei (%) [5]: 43%
Population Tubulin-Different-Phenotype (%) [5]: 31%
Total Cell Count [5]: 143
Population Apoptotic (%) [6]: 12%
Population Fragmented Nuclei (%) [6]: 7%
Population Healthy Nuclei (%) [6]: 73%
Population Hoechst High Intensity Objects (%) [6]: 4%
Population Membrane Permeable-Phenotype (%) [6]: 3%
Population Mitochondria Different-Phenotype (%) [6]: 6%
Population Mitotic Cells (%) [6]: 87%
Population Normal (%) [6]: 95%
Population Pyknosed Nuclei (%) [6]: 19%
Population Tubulin-Different-Phenotype (%) [6]: 4%
Total Cell Count [6]: 212
Population Apoptotic (%) [7]: 60%
Population Fragmented Nuclei (%) [7]: 12%
Population Healthy Nuclei (%) [7]: 27%
Population Hoechst High Intensity Objects (%) [7]: 13%
Population Membrane Permeable-Phenotype (%) [7]: 3%
Population Mitochondria Different-Phenotype (%) [7]: 82%
Population Mitotic Cells (%) [7]: 39%
Population Normal (%) [7]: 86%
Population Pyknosed Nuclei (%) [7]: 60%
Population Tubulin-Different-Phenotype (%) [7]: 53%
Total Cell Count [7]: 266
Population Apoptotic (%) [8]: 5%
Population Fragmented Nuclei (%) [8]: 6%
Population Healthy Nuclei (%) [8]: 64%
Population Hoechst High Intensity Objects (%) [8]: 2%
Population Membrane Permeable-Phenotype (%) [8]: 6%
Population Mitochondria Different-Phenotype (%) [8]: 14%
Population Mitotic Cells (%) [8]: 94%
Population Normal (%) [8]: 97%
Population Pyknosed Nuclei (%) [8]: 29%
Population Tubulin-Different-Phenotype (%) [8]: 23%
Total Cell Count [8]: 339
Population Apoptotic (%) [9]: 54%
Population Fragmented Nuclei (%) [9]: 27%
Population Healthy Nuclei (%) [9]: 35%
Population Hoechst High Intensity Objects (%) [9]: 18%
Population Membrane Permeable-Phenotype (%) [9]: 2%
Population Mitochondria Different-Phenotype (%) [9]: 20%
Population Mitotic Cells (%) [9]: 46%
Population Normal (%) [9]: 81%
Population Pyknosed Nuclei (%) [9]: 37%
Population Tubulin-Different-Phenotype (%) [9]: 14%
Total Cell Count [9]: 166
Population Apoptotic (%) [10]: 11%
Population Fragmented Nuclei (%) [10]: 7%
Population Healthy Nuclei (%) [10]: 83%
Population Hoechst High Intensity Objects (%) [10]: 2%
Population Mitochondria Different-Phenotype (%) [10]: 3%
Population Mitotic Cells (%) [10]: 88%
Population Normal (%) [10]: 97%
Population Pyknosed Nuclei (%) [10]: 8%
Population Tubulin-Different-Phenotype (%) [10]: 6%
Total Cell Count [10]: 420
Population Apoptotic (%) [11]: 55%
Population Fragmented Nuclei (%) [11]: 14%
Population Healthy Nuclei (%) [11]: 28%
Population Hoechst High Intensity Objects (%) [11]: 18%
Population Membrane Permeable-Phenotype (%) [11]: 1%
Population Mitochondria Different-Phenotype (%) [11]: 52%
Population Mitotic Cells (%) [11]: 44%
Population Normal (%) [11]: 81%
Population Pyknosed Nuclei (%) [11]: 56%
Population Tubulin-Different-Phenotype (%) [11]: 40%
Total Cell Count [11]: 298
Population Apoptotic (%) [12]: 7%
Population Fragmented Nuclei (%) [12]: 6%
Population Healthy Nuclei (%) [12]: 82%
Population Hoechst High Intensity Objects (%) [12]: 2%
Population Membrane Permeable-Phenotype (%) [12]: 5%
Population Mitochondria Different-Phenotype (%) [12]: 4%
Population Mitotic Cells (%) [12]: 92%
Population Normal (%) [12]: 97%
Population Pyknosed Nuclei (%) [12]: 10%
Population Tubulin-Different-Phenotype (%) [12]: 21%
Total Cell Count [12]: 633
